The text below walks through data of PMC3846294 (Chemical research in toxicology, 2013).

For assay [1], the target named is T1, hSULT2A1 (Homo sapiens, UniProt Q06520).
T1 sequence (Q06520 1-285): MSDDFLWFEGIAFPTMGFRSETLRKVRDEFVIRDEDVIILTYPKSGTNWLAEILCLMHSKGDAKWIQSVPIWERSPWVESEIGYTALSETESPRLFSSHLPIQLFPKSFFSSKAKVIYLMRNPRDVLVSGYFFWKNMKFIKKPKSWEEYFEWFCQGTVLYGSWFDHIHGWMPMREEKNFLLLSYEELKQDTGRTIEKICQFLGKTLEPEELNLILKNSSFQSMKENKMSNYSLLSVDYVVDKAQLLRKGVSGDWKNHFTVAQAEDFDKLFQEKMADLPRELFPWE
Nature of the assay: Binding of PAP to quinone-pretreated hSULT2A1. As to conditions: in the absence of DHEA; pretreatment with 10 μM quinone. In a few lines:
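Purified recombinant hSULT2A1 was expressed in E. coli BL21(DE3) and pretreated with test compound for 1 h at 25 °C. It was then placed at 15 nM final (dimer) in 0.25 M potassium phosphate, pH 7.4, without DHEA, 20 min before titration. PAP was added to 0.5–300 μM final at 37 °C. Intrinsic fluorescence (ex 290/em 347 nm) was read 10 s after each addition, dilution-corrected, in duplicate. Dissociation constants were derived.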

Assay [2] deals with T1, hSULT2A1. Nature of the assay: Structural modification of hSULT2A1 by quinones, proteolytic digestion and LC/MS. The note with it: 15 μM hSULT2A1 with 250 μM quinone, 1 h, pH 8.0, 25 °C. In a few lines: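 Recombinant hSULT2A1 was expressed in E. coli BL21(DE3), purified, and desalted of DTT into 50 mM Tris-HCl pH 8.0. 15 μg enzyme was reacted with quinone (17:1 molar ratio), then alkylated with 45 mM final 4-vinylpyridine for 1 h. Digestion used 0.6 μg trypsin with 10% v/v acetonitrile at 37 °C for 16 h, plus 1 μg Glu-C where needed. Peptides were analysed by LC/MS.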

For assay [3], the target named is T1, hSULT2A1. The class given is biochemical. The note with it: 100-fold dilution, 0.5 μM DHEA (Figure 4). The method in brief: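 E. coli-expressed, purified hSULT2A1 was preincubated with test compound for 1 h at 25 °C, then diluted 100-fold into a standard assay containing 0.5 μM 3H-DHEA. The mixture was prewarmed at 37 °C for 2 min, and the reaction was started with 30 ng of enzyme. It ran for 3 or 4 min at 37 °C to keep initial velocity. Runs were in triplicate, mean ± SD, compared with untreated enzyme by paired two-tailed t test (p < 0.05).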

Where two headings read alike, the source gives them in different places.

As to “4′-chlorophenyl-2,5-benzoquinone [4′-Cl-BQ]”, the “Binding of PAP to the pretreated enzyme” value on hSULT2A1 [1] was “no detectable binding of PAP”. Further, the “Protein adducts at cysteines of hSULT2A1” value at hSULT2A1 [2] is “protein adducts were observed at Cys55 and Cys199”.

`O=C1C=CC(=O)C(c2ccccc2Cl)=C1` [2′-Cl-BQ, 2′-chlorophenyl-2,5-benzoquinone]: the “Binding of PAP to the pretreated enzyme” value at hSULT2A1 [1] is listed as “no detectable binding of PAP”. At hSULT2A1 [2], the “Protein adducts at cysteines of hSULT2A1” value is “protein adducts were observed at Cys55 and Cys199”.

For `O=C1C=C(Cl)C(=O)C(c2ccc(Cl)cc2)=C1Cl` [3,6,4′-triCl-BQ, 4′-chlorophenyl-3,6-dichloro-2,5-benzoquinone], at hSULT2A1 [2], the “Protein adducts at cysteines of hSULT2A1” value was “a dichlorinated adduct was found in the digested peptides containing Cys55 and Cys199”.

Regarding `O=C1C=CC(=O)C(c2ccccc2)=C1` [PBQ, phenyl-2,5-benzoquinone], the “Catalytic activity of hSULT2A1 following preincubation with PBQ” value is on record as “increase in the catalytic activity” on hSULT2A1 [3] (PBQ 0.5 μM or 1.0 μM) and “decreases in catalytic activity” on hSULT2A1 [3] (PBQ 5.0 μM or higher). The “Protein adducts at cysteines of hSULT2A1” value at hSULT2A1 [2] is “protein adducts were observed at Cys55 and Cys199”.
